From PubChem BioAssay
Most compounds without a hit are left out; they make up all but 3.6% or so of the library.
EBNA-1 inhibitor = EBNA-1 DNA-binding inhibitors, primary screen, biochemical, fluorescence polarization; actives 0.34% (n = 300,000); inhibition, % at 14.8 µM; in the data active means inhibition above about 28%
FGF22 binding = binders of human FGF22 protein, primary screen, FGF22 synaptogenesis inhibitor project, biophysical, thermal shift, single point. Fibroblast growth factor 22 (Homo sapiens), Q9HCT0. recombinant FGF22 thermal shift, SYPRO orange fluorescence; percent of sucrose octasulfate shift, DMSO zero. activity (Tm shift, normalised), % at 9.99 µM. actives 1.5% (n = 340,000). AID 651658, 2012;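 active means mean Tm shift, scaled 0 neutral to 100 positive control, at about 1.3% or above, every replicate too, limit read from the data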
Target sequence (Q9HCT0 whole entry, looked up): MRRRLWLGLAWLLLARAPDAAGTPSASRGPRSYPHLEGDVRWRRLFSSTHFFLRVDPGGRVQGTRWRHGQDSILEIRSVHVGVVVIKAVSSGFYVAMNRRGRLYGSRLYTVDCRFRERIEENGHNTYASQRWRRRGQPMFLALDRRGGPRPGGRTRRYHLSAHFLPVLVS
NS3 helicase inh = inhibitors of HCV NS3 helicase, primary screen, biochemical, Cy5 molecular beacon fluorescence; Hepatitis C virus NS3 helicase; NS3 helicase DNA unwinding; inhibition, % at 10.9 µM; actives 0.56% (n = 290,000);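 active means inhibition above the mean of all tested compounds plus 3 SD, set per campaign, cut at about 35% in these data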;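 further: 0% = DMSO wells and 100% = thioflavine S control wells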
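Control set: DMSO versus 110 µM thioflavine S; Material: NS3 helicase fragment of HCV; Measured by: Cy5 fluorescence at 0 and 60 min, beacon hairpin quenching; Read-out basis: percent inhibition from t60/t0 fluorescence ratio; Times: reaction time 60 min, 25 °C; Repeats: single replicate; Compound dosing: single dose, 10.9 µM nominal final, DMSO 0.8% final.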
DNA FID counter = compounds displacing fluorescent DNA intercalator, primary screen, artefact control for HCV NS3 helicase inhibitor project, biochemical, FID fluorescence | inhibition, % at 7.9 µM | DNA fluorescent intercalator displacement | actives 0.17% (n = 290,000); in the data active means inhibition above about 37%;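 further: 0% = vehicle and 100% = reference compound; higher means more ethidium bromide displaced from hairpin DNA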
ZTA counter = blocks Epstein-Barr virus ZTA, an EBNA-1 counter-screen; actives 0.15% (n = 320,000); ZTA-DNA binding, fluorescence polarization; inhibition, % at 11 µM; P03206; in the data active means inhibition above about 33%
Target sequence (P03206 whole entry, looked up): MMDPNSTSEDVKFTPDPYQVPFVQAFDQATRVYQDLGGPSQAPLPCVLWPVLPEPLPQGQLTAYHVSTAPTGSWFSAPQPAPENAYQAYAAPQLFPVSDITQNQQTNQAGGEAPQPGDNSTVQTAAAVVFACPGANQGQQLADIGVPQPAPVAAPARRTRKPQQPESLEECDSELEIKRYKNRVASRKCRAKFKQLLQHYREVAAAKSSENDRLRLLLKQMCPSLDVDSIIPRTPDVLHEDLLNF
GRIN3A LBD mod = binders of NR3A ligand-binding domain, primary screen, biophysical, differential scanning fluorimetry, uHTS; Glutamate receptor ionotropic, NMDA 3A (GRIN3A) ligand-binding domain; NR3A LBD differential scanning fluorimetry, Tm shift; 0% = protein alone, 100% = glycine-bound protein; Tm shift relative to glycine control, % at 25 µM; actives 2.5% (n = 340,000);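 active means melting temperature shift of at least 10% of the positive control shift, at one fixed dose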
* hit, by the source's call; . = not tested or not shown.

SMILES	EBNA-1 inhibitor	FGF22 binding	NS3 helicase inh	DNA FID counter	ZTA counter	GRIN3A LBD mod
CCCCS(=O)(=O)Nc1ccc2cn[nH]c2c1	0	0	-8	1	-8	1
Cc1ccccc1S(=O)(=O)N1CC[C@@H]2[C@@H](CO)Nc3ccc(-c4cccc(F)c4)cc3[C@@H]21	.	0	.	.	.	.
CN(C)S(=O)(=O)N1CCN(C(=O)c2cccc(Br)c2)CC1	6	.	-1	-7	1	11*
O=C(Nc1ccc(F)cc1)N1C[C@H]2[C@@H](c3ccccc31)[C@H](CO)N2C(=O)c1ccccc1F	.	0	.	.	.	.
Cc1c(C(=O)NCc2ccc3c(c2)OCO3)sc2nc(-c3ccccc3)cn12	7	0	11	-3	4	-9
CC(C)c1ccc(CC(NC(=O)c2ccccc2)C(=O)NCC(=O)O)cc1 (stereo unspecified)	-1	43*	0	-26	-3	0
C[C@@H]1CN([C@H](C)CO)S(=O)(=O)c2ccc(C#Cc3ccccn3)cc2O[C@H]1CN(C)C(=O)C1CC1	.	0	.	.	.	.
COc1ccc(CC(=O)NCc2nnc(SCc3ccc(C)cc3)n2C)cc1	-4	43*	4	-9	3	2
O=c1cc(-c2ccccc2)oc2cc(O)cc(O)c12	-1	0	.	.	-17	-8
CCC(=O)N[C@@H]1CC[C@H](CC(=O)NCc2ccc(OC)cc2)O[C@H]1CO	.	0	.	.	.	.
C[C@H]1CCCCO[C@H](CN(C)C(=O)Nc2cccc3ccccc23)[C@@H](C)CN([C@@H](C)CO)C(=O)c2cc(NC(=O)NC3CCCCC3)ccc2O1	.	0	.	.	.	.
COc1ccc(-c2cc(=O)c3c(O)c(OC)c(OC)c(OC)c3o2)cc1	.	0	.	.	.	0
Cn1cccc1CC(=O)NNC(=O)Nc1ccc(Cl)cc1	6	44*	10	-16	6	-2
COc1ccc(S(=O)(=O)N(C)C[C@@H]2OCCCC[C@H](C)Oc3ccc(NC(=O)Nc4ccc(C(F)(F)F)cc4)cc3C(=O)N([C@H](C)CO)C[C@@H]2C)cc1	.	1	.	.	.	.
Cc1ccc(/C=N/N=C/c2ccc(C)cc2)cc1	6	0	-9	7	-5	-3
CC(C)NC(=O)Nc1ccc2c(c1)C(=O)N([C@H](C)CO)C[C@H](C)[C@@H](CN(C)S(=O)(=O)c1cccs1)OCCCC[C@@H](C)O2	.	0	.	.	.	.
CC(=O)c1cccc(NC(=S)NCCC2=CCCCC2)c1	-8	.	-3	-12	0	-5
CN(C)CC(=O)Nc1ccc2c(c1)[C@@H]1C[C@@H](CC(=O)N3CCc4ccccc4C3)O[C@H](CO)[C@@H]1O2	.	0	.	.	.	.
Cn1nc(OC(=O)Nc2cccc(Cl)c2)cc1C(F)(F)F	-12	.	-1	1	0	15*
C=CCN1C(=O)[C@]2(O[C@H](CCO)[C@@H]([Si](C)(C)c3ccc(OC)cc3)[C@@H]2C)c2cc(N3CCCCC3=O)ccc21	.	0	.	.	.	.
Oc1ccccc1/C=N/Nc1ccccc1	11	0	-1	-1	-4	13*
Cc1nc(OCc2c(C)noc2C)c2ccccc2n1	-4	43*	-3	0	9	5
NC(=O)c1ccc(=O)n(C2OC(CO)C(O)C2O)c1 (stereo unspecified)	.	44*	.	.	.	0
Cc1cc(C)nc(N/N=C/c2c[nH]c3ccccc23)n1	-1	0	5	-4	2	1
Oc1ccc(C=NNC(=S)Nc2ccc(F)cc2)c(O)c1	.	1	.	.	.	27*
SMILES	EBNA-1 inhibitor	FGF22 binding	NS3 helicase inh	DNA FID counter	ZTA counter	GRIN3A LBD mod
Cc1ccc(S(=O)(=O)Nc2ccc3c(c2)C(=O)N([C@H](C)CO)C[C@H](C)[C@@H](CN(C)C(=O)NC(C)C)OCCCC[C@H](C)O3)cc1	.	-1	.	.	.	.
Cc1onc(C(=O)NN)c1C(=O)Nc1ncc(C(F)(F)F)cc1Cl	-6	43*	0	-5	-5	1
O=C(COc1cccc2cccnc12)N/N=C/c1ccccc1O	10	0	29	-22	-3	0
COc1ccc(-c2cc(=O)c3c(O)c(OC)c(O)cc3o2)cc1	-6	0	3	-14	-7	12*
COc1cccc(NC(=O)N2C[C@H](O)COC[C@H]3O[C@H](CC(=O)NCCCN4CCOCC4)CC[C@@H]32)c1	.	0	.	.	.	.
CCCNC(=O)N1C[C@H](C)[C@H](OC)CN(C)C(=O)c2ccc(NC(=O)CCC)cc2OC[C@@H]1C	.	0	.	.	.	.
Cc1nn(-c2ccccc2)c(/N=C/c2ccccc2O)c1-c1ccccc1	11	.	9	0	10	14*
Clc1ccccc1CNCc1ccncc1	-14	43*	9	-2	11	-2
CCC(C(=O)OCC(=O)Nc1c(C)n(C)n(-c2ccccc2)c1=O)c1ccccc1 (stereo unspecified)	2	.	1	-27	0	-7
O=C1N=C(N2CCCC2C(=O)O)S/C1=C\c1ccco1 (stereo unspecified)	-18	43*	20	-16	-13	4
CC1(C)SC(=S)N(/N=C/c2ccccc2)C1N(O)C(=O)Nc1ccc([N+](=O)[O-])cc1 (stereo unspecified)	4	.	2	5	-4	14*
CCCCc1c(C)nc2ccc(OC)cc2c1SCCC(=O)O	8	0	.	.	0	0
Cc1sc2ccccc2c1CNC[C@H]1O[C@@H](n2cnc(C(N)=O)n2)[C@H](O)[C@@H]1O	.	44*	.	.	.	0
Cc1cc(C(=O)N/N=C/c2ccc(OCc3ccccc3)cc2)c(C)o1	-11	0	11	-16	2	14*
O=C(Nc1ccccc1)Nc1ccc2snnc2c1	1	.	5	8	3	32*
Cc1cnc(NC(=O)Nc2ccc(Cl)cc2)s1	3	1	-10	6	11	26*
CNc1sc(C(=O)c2ccc(F)cc2)c(N)c1-c1nc2ccccc2s1	0	.	4	5	3	0
COc1cccc(N2CCN(C(=O)CN3C(=O)NC(C)(c4ccc5ccccc5c4)C3=O)CC2)c1 (stereo unspecified)	-8	.	.	.	6	19*
Cc1ccc(SCc2c(C(=O)N/N=C/c3ccoc3)nnn2-c2nonc2N)cc1	13	0	-4	-21	9	12*
CC(=O)Nc1ccc(C(=O)Nc2ccc(S(=O)(=O)N3CCCCC3)cc2)cc1	-10	0	-2	-18	2	23*
NS(=O)(=O)c1ccc(Nc2nc(-c3ccc4ccccc4c3)cs2)cc1	3	.	-9	7	27	25*
N#C[C@@H]1[C@@H](c2ccc(C3=CCCC3)cc2)[C@@H](CO)N1C(=O)NC1CCCC1	.	0	.	.	.	.
O=C(Nc1ccccc1)OCCCCCOC(=O)Nc1ccccc1	12	0	2	-7	-4	46*
